In brackets after ≈: the same amount, converted by molar mass.
How the values were obtained:
[1] = tested on: Liver; assay: Metabolic stability in human liver microsomes assessed as parent compound remaining after 10 mins; assay type: ADME, microsome; conditions: microsomes, 10 min
In short: (§1)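 Parent compound remaining after a 10 min incubation with human, mouse or rat liver microsomes.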

[2] = tested on: Liver; assay: Metabolic stability in rat liver microsomes assessed as parent compound remaining after 10 mins; assay type: ADME, microsome; conditions: microsomes, 10 min; in short: as §1
[3] = molecular target: 11-beta-hydroxysteroid dehydrogenase type 2 (Homo sapiens, UniProt P80365); assay: Inhibition of human 11beta-HSD2 up to 30 uM
In short: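 Human 11β-HSD2 counter-screen in vitro; compound tested up to 30 μM.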

[4] = Inhibition of cynomolgus monkey 11beta-HSD2; set-up: species or system Macaca fascicularis
[5] = molecular target: 11-beta-hydroxysteroid dehydrogenase type 2 (Mus musculus, UniProt P51661); assay: Inhibition of mouse 11beta-HSD2
[6] = molecular target: 11-beta-hydroxysteroid dehydrogenase 1 (Rattus norvegicus, UniProt P16232); assay: Inhibition of rat 11beta-HSD1
[7] = tested on: Rattus norvegicus; assay: Toxicity in rat assessed as plasma volume expansion at 300 mg/kg for 2 weeks; assay type: organism-based; conditions: in vivo, 336 h
In short: (§2)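 Exploratory rat toxicology study lasting 2 weeks, with 300 mg/kg as the highest dose given. The study assessed hypokalemia, plasma volume expansion, hypertension and renal toxicity.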

[8] = tested on: Rattus norvegicus; assay: Renal toxicity in rat at 300 mg/kg for 2 weeks; assay type: organism-based; conditions: in vivo, 336 h; in short: as §2
[9] = AUC (0 to 24 hrs) in rat at 300 mg/kg; assay type: ADME, organism-based; set-up: dose 300 mg/kg, time < 24 hr; conditions: in vivo
[10] = molecular target: Cytochrome P450 1A2 (Homo sapiens, UniProt P05177); assay: Inhibition of CYP1A2 (unknown origin); assay type: ADME
[11] = molecular target: Cytochrome P450 2A6 (Homo sapiens, UniProt P11509); assay: Inhibition of CYP2A6 (unknown origin); assay type: ADME
[12] = molecular target: Cytochrome P450 2B6 (Homo sapiens, UniProt P20813); assay: Inhibition of CYP2B6 (unknown origin); assay type: ADME
[13] = molecular target: Cytochrome P450 2C8 (Homo sapiens, UniProt P10632); assay: Inhibition of CYP2C8 (unknown origin); assay type: ADME
[14] = molecular target: Cytochrome P450 3A4 (Homo sapiens, UniProt P08684); assay: Inhibition of CYP3A4 (unknown origin); assay type: ADME
[15] = Permeability from basolateral to apical side in human Caco2 cells; assay type: ADME, cell-based; conditions: Caco-2, read-out: permeability
[16] = Half life in human liver microsomes; assay type: ADME, microsome
In short: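 Human liver microsome incubation; parent half-life determined.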

[17] = Aqueous solubility of the compound in pH 6.5 solution; assay type: physicochemical; conditions: pH 6.5, pH 6.5
In short: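 Aqueous solubility measured at pH 6.5.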

[18] = Metabolic stability in cynomolgus monkey liver microsomes assessed as UGT-mediated glucuronidation of compound by measuring half life in presence of UDPGA; assay type: ADME, Macaca fascicularis
In short: (§3)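 Liver microsomal glucuronidation incubations in the presence of UDPGA; parent half-life determined.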

[19] = Metabolic stability in dog liver microsomes assessed as UGT-mediated glucuronidation of compound by measuring half life in presence of UDPGA; assay type: ADME, Canis lupus familiaris; in short: as §3
[20] = Metabolic stability in rat liver microsomes assessed as UGT-mediated glucuronidation of compound by measuring half life in presence of UDPGA; assay type: ADME; in short: as §3
[21] = molecular target: 11-beta-hydroxysteroid dehydrogenase 1 (Mus musculus, UniProt P50172); assay: Inhibition of 11beta-HSD1 in mouse 3T3L1 cells; assay type: cell-based
In short: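 Mouse adipocyte-like 3T3-L1 cell line, not genetically manipulated, so that inhibition acts on the cells' native mouse 11β-HSD1 activity.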

[22] = Volume of distribution at steady state in mouse at 5 mg/kg, iv; assay type: ADME, organism-based; conditions: in vivo, read-out: Vdss
[23] = Total plasma clearance in mouse at 5 mg/kg, iv; assay type: ADME, organism-based
[24] = Oral bioavailability in mouse at 10 mg/kg; assay type: ADME, organism-based; conditions: in vivo
[25] = AUC (0 to 24 hrs) in mouse at 5 mg/kg, iv; assay type: ADME, organism-based; set-up: time < 24 hr, dose 5 mg/kg, route intravenous; conditions: in vivo
[26] = tested on: Rattus norvegicus; assay: MRT in rat at […], iv; assay type: ADME, organism-based; conditions: in vivo
[27] = AUC (0 to 24 hrs) in rat at […], iv; assay type: ADME, organism-based; set-up: time < 24 hr, dose 7.7 mg/kg, route intravenous; conditions: in vivo
[28] = Oral bioavailability in rat at 10 mg/kg; assay type: ADME, organism-based; conditions: in vivo
[29] = Volume of distribution at steady state in dog at 1 mg/kg, iv; assay type: ADME, organism-based, Canis lupus familiaris; conditions: in vivo, read-out: Vdss
[30] = Total plasma clearance in dog at 1 mg/kg, iv; assay type: ADME, organism-based, Canis lupus familiaris
[31] = Apparent elimination half life in dog at 1 mg/kg, iv; assay type: ADME, organism-based, Canis lupus familiaris; conditions: in vivo, read-out: betat1/2(app) (converted)
[32] = AUC (0 to 24 hrs) in dog at 1 mg/kg, iv; assay type: ADME, organism-based, Canis lupus familiaris; set-up: time < 24 hr, dose 1 mg/kg, route intravenous; conditions: in vivo
[33] = Total plasma clearance in cynomolgus monkey at 1 mg/kg, iv; assay type: ADME, organism-based, Macaca fascicularis
[34] = Apparent elimination half life in cynomolgus monkey at 1 mg/kg, iv; assay type: ADME, organism-based, Macaca fascicularis; conditions: in vivo, read-out: betat1/2(app) (converted)
[35] = MRT in cynomolgus monkey at 1 mg/kg, iv; assay type: ADME, organism-based, Macaca fascicularis; conditions: in vivo
[36] = AUC (0 to 24 hrs) in cynomolgus monkey at 1 mg/kg, iv; assay type: ADME, organism-based, Macaca fascicularis; set-up: dose 1 mg/kg, time < 24 hr, route intravenous; conditions: in vivo
[37] = Protein binding in mouse plasma; assay type: ADME, cell-free; conditions: read-out: PPB (converted)
[38] = Protein binding in rat plasma; assay type: ADME, cell-free; conditions: read-out: PPB (converted)
[39] = Protein binding in cynomolgus monkey plasma; assay type: ADME, cell-free, Macaca fascicularis; conditions: read-out: PPB (converted)
[40] = tested on: Plasma; assay: Drug uptake in po dosed non-fasting diet-induced obese mouse plasma after 3 hrs; assay type: ADME, organism-based; conditions: in vivo
In short: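 Nonfasting diet-induced obese male mice, groups of n = 6 matched for body weight. Tail bleed at −60 min, then oral dosing with vehicle (0.5% Methocel, 0.1% Tween 80 in water) or drug. DHC 10 mg/kg given orally 60 min later. Bleeds at 30, 60 and 120 min after DHC. Plasma corticosterone measured by enzyme immunosorbent assay. Drug levels measured in terminal bleed samples.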

[41] = tested on: Cynomolgus monkey; assay: In vivo inhibition of 11beta-HSD1 in non-fasting diet-induced obese cynomolgus monkey assessed as decrease in corticosterone excursion in plasma pretreated via oral gavage for 30 mins followed by DHC administration measured up to 60 mins by enzyme immunosorbent assay; assay type: functional; conditions: Macaca fascicularis
In short: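 Cynomolgus monkeys given test compound at a predetermined time before the experiment, chosen from its pharmacokinetics. Substrate DHC (rodent substrate, used in place of cortisone) given afterwards. Blood sampled at various times. Design otherwise similar to the mouse DHC challenge.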

[42] = Tmax in non-fasting diet-induced obese cynomolgus monkey administered via oral gavage; assay type: ADME, Macaca fascicularis; conditions: in vivo
[43] = tested on: Plasma; assay: Drug metabolism in dog plasma assessed as ketone A formation at 1 mg/kg, iv; assay type: ADME, organism-based, Canis lupus familiaris; conditions: in vivo
[44] = tested on: Plasma; assay: Drug metabolism in cynomolgus monkey plasma assessed as ketone A formation at 1 mg/kg, iv; assay type: ADME, organism-based, Macaca fascicularis; conditions: in vivo
[45] = tested on: Cynomolgus monkey; assay: Toxicity in cynomolgus monkey assessed as HPA axis activation by measuring DHEAS level at 1 to 10 mg/kg for 7 days; assay type: organism-based, Macaca fascicularis; conditions: in vivo, 168 h
[46] = tested on: Cynomolgus monkey; assay: Toxicity in cynomolgus monkey assessed as HPA axis activation by measuring DHEA level at 1 to 10 mg/kg for 7 days; assay type: organism-based, Macaca fascicularis; conditions: in vivo, 168 h
[47] = tested on: Cynomolgus monkey; assay: Toxicity in cynomolgus monkey assessed as HPA axis activation by measuring cortisol level at 1 to 10 mg/kg for 7 days; assay type: organism-based, Macaca fascicularis; conditions: in vivo, 168 h
[48] = tested on: Plasma; assay: Fraction unbound in cynomolgus monkey plasma at 1 mg/kg after 24 hrs; assay type: ADME, organism-based, Macaca fascicularis; conditions: in vivo
[49] = in vivo; conditions: mouse, adipose tissue / plasma, iv, 5 mg/kg
[50] = in vivo; conditions: mouse, brain / plasma, iv, 5 mg/kg

Sequence of 11-beta-hydroxysteroid dehydrogenase type 2 (Mus musculus, UniProt P51661) (P51661 whole entry): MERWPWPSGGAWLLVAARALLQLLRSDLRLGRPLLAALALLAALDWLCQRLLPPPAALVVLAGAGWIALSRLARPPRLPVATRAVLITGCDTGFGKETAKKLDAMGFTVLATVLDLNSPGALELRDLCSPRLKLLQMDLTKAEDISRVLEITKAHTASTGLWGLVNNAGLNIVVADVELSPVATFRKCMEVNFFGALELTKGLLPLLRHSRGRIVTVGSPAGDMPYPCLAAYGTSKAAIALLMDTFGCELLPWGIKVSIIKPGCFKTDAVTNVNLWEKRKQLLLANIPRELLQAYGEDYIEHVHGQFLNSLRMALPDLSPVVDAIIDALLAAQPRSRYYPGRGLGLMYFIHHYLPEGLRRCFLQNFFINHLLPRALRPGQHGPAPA
Sequence of Cytochrome P450 2C8 (P10632 whole entry): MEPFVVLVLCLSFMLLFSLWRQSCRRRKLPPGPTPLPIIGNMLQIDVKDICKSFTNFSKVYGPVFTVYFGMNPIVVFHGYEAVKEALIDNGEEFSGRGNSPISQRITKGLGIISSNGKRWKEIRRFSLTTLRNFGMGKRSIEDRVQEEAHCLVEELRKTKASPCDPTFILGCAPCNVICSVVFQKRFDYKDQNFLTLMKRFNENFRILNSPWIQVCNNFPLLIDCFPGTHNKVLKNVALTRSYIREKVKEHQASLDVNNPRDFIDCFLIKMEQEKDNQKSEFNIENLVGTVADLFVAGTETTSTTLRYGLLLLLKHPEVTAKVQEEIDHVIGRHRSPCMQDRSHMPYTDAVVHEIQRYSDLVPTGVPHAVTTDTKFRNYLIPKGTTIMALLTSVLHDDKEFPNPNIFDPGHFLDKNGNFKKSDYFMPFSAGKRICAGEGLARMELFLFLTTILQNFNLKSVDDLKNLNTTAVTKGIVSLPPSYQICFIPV
Sequence of 11-beta-hydroxysteroid dehydrogenase type 2 (Homo sapiens, UniProt P80365) (P80365 whole entry): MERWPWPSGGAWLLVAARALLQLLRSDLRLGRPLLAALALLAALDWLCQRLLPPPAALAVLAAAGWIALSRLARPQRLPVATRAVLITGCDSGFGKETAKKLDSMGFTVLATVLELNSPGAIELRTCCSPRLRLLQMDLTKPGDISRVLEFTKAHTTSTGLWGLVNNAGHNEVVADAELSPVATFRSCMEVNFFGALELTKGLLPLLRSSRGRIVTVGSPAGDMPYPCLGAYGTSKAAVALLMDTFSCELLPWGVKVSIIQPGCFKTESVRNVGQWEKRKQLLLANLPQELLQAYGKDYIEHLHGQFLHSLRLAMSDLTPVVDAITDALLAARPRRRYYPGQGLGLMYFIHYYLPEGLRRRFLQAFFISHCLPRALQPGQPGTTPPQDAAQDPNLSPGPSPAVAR
Sequence of Cytochrome P450 3A4 (P08684 whole entry): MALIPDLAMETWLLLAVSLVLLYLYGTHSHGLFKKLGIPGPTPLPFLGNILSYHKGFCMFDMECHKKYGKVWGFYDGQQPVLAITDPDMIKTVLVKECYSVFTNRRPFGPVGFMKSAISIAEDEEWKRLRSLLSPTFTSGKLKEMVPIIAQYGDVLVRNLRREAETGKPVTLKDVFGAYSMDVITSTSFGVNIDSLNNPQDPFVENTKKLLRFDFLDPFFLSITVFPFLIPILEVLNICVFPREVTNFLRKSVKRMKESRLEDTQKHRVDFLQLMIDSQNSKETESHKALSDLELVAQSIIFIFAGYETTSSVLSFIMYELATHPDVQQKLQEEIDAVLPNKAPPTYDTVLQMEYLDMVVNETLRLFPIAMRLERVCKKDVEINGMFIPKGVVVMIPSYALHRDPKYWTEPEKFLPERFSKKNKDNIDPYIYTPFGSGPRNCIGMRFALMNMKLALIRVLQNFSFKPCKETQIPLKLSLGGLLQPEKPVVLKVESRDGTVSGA
Sequence of Cytochrome P450 2B6 (P20813 whole entry): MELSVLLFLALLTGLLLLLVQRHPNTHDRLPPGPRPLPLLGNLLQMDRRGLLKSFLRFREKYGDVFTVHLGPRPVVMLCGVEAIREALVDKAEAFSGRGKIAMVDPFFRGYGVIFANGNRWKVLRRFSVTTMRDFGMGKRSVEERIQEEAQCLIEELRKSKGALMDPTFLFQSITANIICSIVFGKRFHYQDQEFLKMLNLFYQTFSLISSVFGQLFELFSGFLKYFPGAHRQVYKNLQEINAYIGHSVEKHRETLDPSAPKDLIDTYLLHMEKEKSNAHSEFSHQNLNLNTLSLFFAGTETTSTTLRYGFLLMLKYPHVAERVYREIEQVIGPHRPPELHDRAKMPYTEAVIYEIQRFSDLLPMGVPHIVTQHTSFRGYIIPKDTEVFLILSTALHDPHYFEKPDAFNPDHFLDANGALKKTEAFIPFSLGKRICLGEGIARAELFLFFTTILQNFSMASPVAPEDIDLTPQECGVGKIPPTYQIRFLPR
Sequence of Cytochrome P450 2A6 (P11509 whole entry): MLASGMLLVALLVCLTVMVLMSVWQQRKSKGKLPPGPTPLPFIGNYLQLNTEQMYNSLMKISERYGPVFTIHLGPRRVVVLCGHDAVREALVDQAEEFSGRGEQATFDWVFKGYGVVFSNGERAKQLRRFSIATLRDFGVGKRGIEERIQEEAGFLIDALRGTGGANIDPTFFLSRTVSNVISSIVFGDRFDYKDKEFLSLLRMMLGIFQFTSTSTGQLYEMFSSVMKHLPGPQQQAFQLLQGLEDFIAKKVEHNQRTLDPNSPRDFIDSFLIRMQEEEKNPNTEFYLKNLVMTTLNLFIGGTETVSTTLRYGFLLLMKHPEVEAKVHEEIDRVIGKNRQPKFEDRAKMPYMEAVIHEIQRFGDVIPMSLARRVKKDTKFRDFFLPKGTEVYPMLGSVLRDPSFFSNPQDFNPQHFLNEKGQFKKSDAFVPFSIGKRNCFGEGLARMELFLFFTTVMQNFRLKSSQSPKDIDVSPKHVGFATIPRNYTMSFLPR
Sequence of Cytochrome P450 1A2 (P05177 whole entry): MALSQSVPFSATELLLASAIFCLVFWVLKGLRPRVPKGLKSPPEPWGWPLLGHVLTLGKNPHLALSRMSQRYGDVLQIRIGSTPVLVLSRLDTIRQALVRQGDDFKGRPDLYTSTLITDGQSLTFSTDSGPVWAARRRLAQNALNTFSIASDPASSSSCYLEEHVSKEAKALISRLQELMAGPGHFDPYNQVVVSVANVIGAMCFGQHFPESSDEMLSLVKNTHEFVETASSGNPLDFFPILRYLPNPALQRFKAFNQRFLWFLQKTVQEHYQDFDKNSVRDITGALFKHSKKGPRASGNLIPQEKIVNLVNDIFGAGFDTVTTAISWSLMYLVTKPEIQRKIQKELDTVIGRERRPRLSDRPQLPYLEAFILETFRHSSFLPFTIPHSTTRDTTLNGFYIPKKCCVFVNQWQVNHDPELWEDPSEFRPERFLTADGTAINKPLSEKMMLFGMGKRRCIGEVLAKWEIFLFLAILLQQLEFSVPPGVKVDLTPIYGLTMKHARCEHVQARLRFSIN
Sequence of 11-beta-hydroxysteroid dehydrogenase 1 (Rattus norvegicus, UniProt P16232) (P16232 whole entry): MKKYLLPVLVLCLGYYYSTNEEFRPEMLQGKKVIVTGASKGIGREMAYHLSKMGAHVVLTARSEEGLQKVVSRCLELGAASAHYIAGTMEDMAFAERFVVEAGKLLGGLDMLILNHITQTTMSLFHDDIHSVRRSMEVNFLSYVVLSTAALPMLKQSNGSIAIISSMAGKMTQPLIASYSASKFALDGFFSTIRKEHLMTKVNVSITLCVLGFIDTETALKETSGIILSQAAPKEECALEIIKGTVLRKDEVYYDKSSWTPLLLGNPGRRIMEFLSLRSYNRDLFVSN
Sequence of 11-beta-hydroxysteroid dehydrogenase 1 (Mus musculus, UniProt P50172) (P50172 whole entry): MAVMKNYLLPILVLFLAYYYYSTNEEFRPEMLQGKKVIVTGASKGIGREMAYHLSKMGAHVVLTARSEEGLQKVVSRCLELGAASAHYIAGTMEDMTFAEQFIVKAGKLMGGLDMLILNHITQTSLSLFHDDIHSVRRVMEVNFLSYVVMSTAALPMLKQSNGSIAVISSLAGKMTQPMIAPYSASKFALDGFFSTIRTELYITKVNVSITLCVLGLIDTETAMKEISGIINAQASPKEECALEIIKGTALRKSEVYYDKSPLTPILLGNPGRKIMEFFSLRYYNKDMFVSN

SMILES: O=C(CC1(c2ccccc2)C2CC3CC1CC(C2)C3O)N1CC(O)C1 (stereo in doubt; form 2)
- Stability [1]: 91%
- Stability [2]: 67%
- inhibition (INH) [3]: Not Active
- IC50 [4]: 48 µM
- IC50 [5]: 7.9 µM
- IC50 [6]: 0.5 µM
- Activity [7]: Non-Toxic
- Activity [8]: Non-Toxic
- AUC(0-t) at 24 h [9]: ≤ 650 µM·h
- IC50 [10]: > 40 µM
- IC50 [11]: > 40 µM
- IC50 [12]: > 40 µM
- IC50 [13]: > 40 µM
- IC50 [14]: > 40 µM
- Papp B→A [15]: 28.5 ×10⁻⁶ cm/s
- half-life [16]: 2.02 h
- solubility [17]: 1800 µg/mL (≈ 5.27 mM)
- half-life [18]: > 3.33 h
- half-life [19]: > 3.33 h
- half-life [20]: 0.783 h
- IC50 [21]: 0.0286 µM
- Vd [22]: 2 L/kg
- clearance [23]: 50 mL/min/kg
- bioavailability [24]: 56%
- AUC(0-t) at 24 h [25]: 5 µM·h
- MRT [26]: 1.3 h
- AUC(0-t) at 24 h [27]: 6 µM·h
- bioavailability [28]: 20%
- Vd [29]: 3 L/kg
- clearance [30]: 11 mL/min/kg
- half-life [31]: 7.4 h
- AUC(0-t) at 24 h [32]: 4.6 µM·h
- clearance [33]: 21.2 mL/min/kg
- half-life [34]: 6 h
- MRT [35]: 3.3 h
- AUC(0-t) at 24 h [36]: 2.3 µM·h
- fraction unbound [37]: 0.37
- fraction unbound [38]: 0.35
- fraction unbound [39]: 0.32
- Drug uptake [40]: Dose-dependent effect
- ED50 [41]: 0.12 mg/kg
- Tmax [42]: 0.5 h
- Drug metabolism [43]: Metabolite_Detected
- Drug metabolism [44]: Metabolite_Detected
- Activity [45]: Non-Toxic
- Activity [46]: Non-Toxic
- Activity [47]: Non-Toxic
- Cp(f) [48]: 2 nM
- Kp [49]: 0.15
- Kp [50]: < 0.1

Reference: ChEMBL document CHEMBL4014336 (J Med Chem, 2017)
